Measurements pooled from the literature.
Lines come from different studies, so protocols differ.
Target: Muscarinic acetylcholine receptor M4 (CHRM4, Homo sapiens, UniProt P08173)
Sequence (P08173 1-479, as in one of the studies): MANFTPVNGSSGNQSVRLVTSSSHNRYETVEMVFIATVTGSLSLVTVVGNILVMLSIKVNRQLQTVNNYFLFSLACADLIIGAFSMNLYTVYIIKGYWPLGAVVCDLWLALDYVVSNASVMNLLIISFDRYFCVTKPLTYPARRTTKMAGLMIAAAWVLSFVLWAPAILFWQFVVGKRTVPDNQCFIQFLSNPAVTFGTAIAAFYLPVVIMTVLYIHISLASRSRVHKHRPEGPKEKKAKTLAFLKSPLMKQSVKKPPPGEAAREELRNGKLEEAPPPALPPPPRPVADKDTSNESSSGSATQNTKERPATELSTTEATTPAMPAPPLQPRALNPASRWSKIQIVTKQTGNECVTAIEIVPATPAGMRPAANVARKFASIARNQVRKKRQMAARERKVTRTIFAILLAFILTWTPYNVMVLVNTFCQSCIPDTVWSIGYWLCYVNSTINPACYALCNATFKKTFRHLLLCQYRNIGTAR

N#CC1(c2ccccn2)CCN(Cc2cc(C(=O)O)c(=O)n3ccccc23)CC1 — inhibition (cell-free assay; 10 µM): -2.36%
c1ccc(C(NCCNC(c2ccccc2)c2ccccc2)c2ccccc2)cc1 — inhibition (cell-free assay; 10 µM): 32%
Cn1cncc1[C@@](O)(COc1ccc(C#N)cc1-c1ccc(OC(F)(F)F)cc1)c1ccc(C#N)cc1 — inhibition (ligand displacement; 10 µM): -9.7%
CN1CC[C@@]2(C)c3cc(OC(=O)Nc4ccccc4)ccc3N(C)[C@@H]12 — inhibition (ligand displacement; radioligand; 10 µM): 0.3%
COCc1c(-c2cc3cc(C)cc(OC)c3s2)c2c(N)ncnn2c1CN1CCNC(=O)C1 — inhibition (ligand displacement; radioligand; 10 µM): 6%
O=C(Nc1cccnn1)N1CCN([C@@H]2CCOc3cc(C(F)(F)F)ccc32)CC1 — inhibition (cell-free assay; 20 µM): 15%
Cc1ncc(C)n2nc(/C=C/c3nc(N4CCCC4)cc(N4CCOCC4)n3)nc12 — inhibition (ligand displacement; 10 µM): 47%
C[C@H](C(=O)N[C@H]1COc2ccccc2[C@@H]1S(C)(=O)=O)c1ccc(F)cc1 — inhibition (cell-free assay; 10 µM): 6%
